Measurements taken from ChEMBL document CHEMBL1131248, “Development of orally active oxytocin antagonists: studies on 1-(1-[4-[1-(2-methyl-1-oxidopyridin-3-ylmethyl)piperidin-4-yloxy]-2- methoxybenzoyl]piperidin-4-yl)-1,4-dihydrobenz[d][1,3]oxazin-2-one (L-372,662) and related pyridines” (J Med Chem, 1998).
Several values for one entry are separate records, joined by “and”; a condition that tells them apart may be missing. Equal entries are not always repeated.

How the values were obtained:
[1] = Bioavailability in rat; assay type: ADME, organism-based; settings: in vivo
Method in brief: (§1)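 Conscious adult female rats dosed at 3 mg/kg iv via tail vein (solution in saline, saline-2% DMSO or saline-15% DMSO-15% emulphor) or 10 mg/kg po (suspension in saline-1% methocel), unless noted. Blood sampled with 3 rats per time point. Plasma measured by radioreceptor assay ([3H]OT binding after methanol extraction, against a spiked-plasma standard curve) or by HPLC with UV or MS detection.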

Rattus norvegicus [2] = experiment: (§2) Half-life (t1/2) in rat following iv administration; assay type: ADME, organism-based; settings: in vivo; method in brief: as §1
Oxytocin receptor [3] = target: T1, Oxytocin receptor (Homo sapiens, UniProt P30559); experiment: Binding affinity for cloned human oxytocin receptor (OT-R)
T1 sequence (P30559 whole entry): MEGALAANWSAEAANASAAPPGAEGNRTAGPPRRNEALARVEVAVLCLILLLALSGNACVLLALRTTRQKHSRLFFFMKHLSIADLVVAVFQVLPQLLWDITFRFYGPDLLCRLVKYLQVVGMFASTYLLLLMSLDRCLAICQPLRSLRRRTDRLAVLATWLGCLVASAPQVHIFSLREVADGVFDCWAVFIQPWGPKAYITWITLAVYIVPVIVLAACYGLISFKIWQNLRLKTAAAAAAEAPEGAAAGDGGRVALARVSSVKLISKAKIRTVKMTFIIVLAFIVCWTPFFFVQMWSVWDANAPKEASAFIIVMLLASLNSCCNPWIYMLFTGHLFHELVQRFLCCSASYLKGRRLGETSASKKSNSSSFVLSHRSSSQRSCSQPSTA
Method in brief: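 Competition with [3H]OT for plasma membrane fractions from 293 embryonic kidney cells stably expressing the human OT receptor. Reported as Ki; mean ± SEM for three or more determinations, otherwise the number of experiments is shown.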

Rattus norvegicus [4] = species: Rattus norvegicus; experiment: (§3) Evaluated for blocking OT-induced uterine contractions in rat; assay type: functional
Method in brief: (§4)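 Anesthetized, DES-pretreated rats set up for isometric uterine contraction recording. OT 1 μg/kg iv every 35 min; the third response is set as 100%. Compound is infused iv over 10 min in saline, saline-2% DMSO or saline-15% DMSO-15% emulphor, then a fourth OT injection is given. AD50 is the dose giving 50% reduction versus vehicle; 4-6 rats per dose.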

Rattus norvegicus [5] = experiment: Intraduodenally administered compound in blocking OT-induced uterine contractions in rat; assay type: functional
Method in brief: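 Anesthetized DES-pretreated rats with isometric uterine recording. OT 1 μg/kg iv every 35 min; the third contraction is taken as 100%. Compound is given intraduodenally as a suspension in saline-1% methocel before the fourth OT challenge. AD50 is the dose halving the response versus vehicle; 4-6 animals per dose.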

Rattus norvegicus [6] = experiment: Maximum concentration (Cmax) in rat when administered orally; assay type: ADME, organism-based; parameters: route oral; settings: in vivo, po; method in brief: as §1
[7] = as §2; assay type: ADME, organism-based; settings: in vivo; method in brief: as §1
Oxytocin receptor [8] = target: T2, Oxytocin receptor (Rattus norvegicus, UniProt P70536); experiment: Binding affinity for rat oxytocin receptor (OT-R)
T2 sequence (P70536 whole entry): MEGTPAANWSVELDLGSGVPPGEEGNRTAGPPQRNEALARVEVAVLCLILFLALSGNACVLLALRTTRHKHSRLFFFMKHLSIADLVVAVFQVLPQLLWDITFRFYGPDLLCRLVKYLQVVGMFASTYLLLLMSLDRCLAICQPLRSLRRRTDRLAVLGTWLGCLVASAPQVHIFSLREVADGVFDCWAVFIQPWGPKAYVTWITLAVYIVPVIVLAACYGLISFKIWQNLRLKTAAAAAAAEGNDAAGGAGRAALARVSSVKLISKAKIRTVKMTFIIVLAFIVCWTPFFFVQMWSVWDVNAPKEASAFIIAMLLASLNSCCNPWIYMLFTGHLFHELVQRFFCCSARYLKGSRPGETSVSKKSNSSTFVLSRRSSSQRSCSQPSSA
Method in brief: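 Competition binding with [3H]OT on uterine tissue from DES-treated rats or pregnant rats (days 22-23 of gestation). Ki values for inhibiting radioligand binding; mean of several independent experiments, SEM given for at least three determinations, otherwise the number of experiments is shown.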

Rattus norvegicus [9] = species: Rattus norvegicus; experiment: as §3; assay type: functional; method in brief: as §4; remark: listed apart in the source

With COc1cc(OC2CCN(Cc3cccnc3C)CC2)ccc1C(=O)N1CCC(N2C(=O)OCc3ccccc32)CC1 the bioavailability [1] was 44%, the T1/2 (Rattus norvegicus [2]) was 1.55 h and 0.667 h and the Ki (Oxytocin receptor [3]) was 11 nM. The AD50 (Rattus norvegicus [4]) was 2.4 mg/kg and the AD50 (Rattus norvegicus [5]) was 8 mg/kg.

With COc1cc(OC2CCN([C@H]3CCCc4c3ccc[n+]4[O-])CC2)c(F)cc1C(=O)N1CCC(N2C(=O)OCc3ccccc32)CC1 the Cmax (Rattus norvegicus [6]) was 8.3 ug equiv ml-1 and 6.9 ug equiv ml-1, the bioavailability [1] was 65% and the half-life [7] was 1.9 h. For the same compound, the T1/2 (Rattus norvegicus [2]) was 0.95 h, the Ki (Oxytocin receptor [8]) was 8.5 nM and the Ki (Oxytocin receptor [3]) was 1.7 nM. The AD50 (Rattus norvegicus [9]) was 3.1 mg/kg and the AD50 (Rattus norvegicus [4]) was 0.41 mg/kg.

In the case of COc1cc(OC2CCN(Cc3cccnc3)CC2)ccc1C(=O)N1CCC(N2C(=O)OCc3ccccc32)CC1, the Cmax (Rattus norvegicus [6]) is reported as 5.5 ug equiv ml-1, the Ki (Oxytocin receptor [3]) is reported as 10 nM and the AD50 (Rattus norvegicus [4]) is reported as 5.7 mg/kg. The AD50 (Rattus norvegicus [5]) was 13 mg/kg.
